Data set [1] in a line: Inhibition of human ENaC in HBE cells by short-circuit current technique. Format: cell-based.
The nature of data set [2]: Thermodynamic solubility of the compound at pH 1 after 24 hrs of post-equilibriation by shake-flask method. Format: physicochemical. The conditions noted are these: buffer, read-out: Therm_solubility.
Data set [3] can be described thus: Thermodynamic solubility of the compound at pH 4 after 24 hrs of post-equilibriation by shake-flask method. It counts as physicochemical. Particulars: buffer, read-out: Therm_solubility.
Data set [4] is described as follows: Thermodynamic solubility of the compound at pH 6.8 after 24 hrs of post-equilibriation by shake-flask method. It counts as physicochemical. The conditions noted are these: buffer, read-out: Therm_solubility.
A short description of data set [5]: Thermodynamic solubility of the compound at pH 9 after 24 hrs of post-equilibriation by shake-flask method. Particulars: buffer, read-out: Therm_solubility. Format: physicochemical.
The species entered for the next data set is Homo sapiens. Description: Ratio of amiloride IC50 to compound IC50 for human ENaC.
Data set [6] in a line: Inhibition of guinea pig ENaCbeta1/gamma1 expressed in FRT cells by short-circuit current technique. The conditions noted are these: Cavia porcellus. Format: cell-based. The method, boiled down: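 Fischer rat thyroid cells transiently infected with guinea-pig ENaC were used to measure channel blockade, and the value is reported as an IC50.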
The next data set relates to Cavia porcellus. Description: Blockade of tracheal potential difference in it dosed Dunkin Hartley guinea pig at 1hr. Format: functional. The conditions noted are these: Trachea.
Data set [7] in a line: Permeability from apical to basal side of human Caco2 cells. Format: ADME, cell-based. The conditions noted are these: Caco-2, read-out: permeability. A general note: Caco-2 cells form a polarised layer with tight junctions and transporters.
Data set [8] is described as follows: Permeability from basal to apical side of human Caco2 cells. Format: ADME, cell-based. Particulars: Caco-2, read-out: permeability.
Another data set deals with HBE. Description: Inhibition of human ENaC in HBE cells at 30 uM by short-circuit current technique. It counts as cell-based.
Data set [9] deals with T1, Voltage-gated inwardly rectifying potassium channel KCNH2 (Homo sapiens, UniProt Q12809). Description: Binding affinity to human ERG channel.
Data set [10] deals with T1, Voltage-gated inwardly rectifying potassium channel KCNH2. Description: Inhibition of human ERG channel by patch clamp assay. Background: In patch-clamp work, channel activity is measured electrically.

T1 sequence (Q12809 whole entry): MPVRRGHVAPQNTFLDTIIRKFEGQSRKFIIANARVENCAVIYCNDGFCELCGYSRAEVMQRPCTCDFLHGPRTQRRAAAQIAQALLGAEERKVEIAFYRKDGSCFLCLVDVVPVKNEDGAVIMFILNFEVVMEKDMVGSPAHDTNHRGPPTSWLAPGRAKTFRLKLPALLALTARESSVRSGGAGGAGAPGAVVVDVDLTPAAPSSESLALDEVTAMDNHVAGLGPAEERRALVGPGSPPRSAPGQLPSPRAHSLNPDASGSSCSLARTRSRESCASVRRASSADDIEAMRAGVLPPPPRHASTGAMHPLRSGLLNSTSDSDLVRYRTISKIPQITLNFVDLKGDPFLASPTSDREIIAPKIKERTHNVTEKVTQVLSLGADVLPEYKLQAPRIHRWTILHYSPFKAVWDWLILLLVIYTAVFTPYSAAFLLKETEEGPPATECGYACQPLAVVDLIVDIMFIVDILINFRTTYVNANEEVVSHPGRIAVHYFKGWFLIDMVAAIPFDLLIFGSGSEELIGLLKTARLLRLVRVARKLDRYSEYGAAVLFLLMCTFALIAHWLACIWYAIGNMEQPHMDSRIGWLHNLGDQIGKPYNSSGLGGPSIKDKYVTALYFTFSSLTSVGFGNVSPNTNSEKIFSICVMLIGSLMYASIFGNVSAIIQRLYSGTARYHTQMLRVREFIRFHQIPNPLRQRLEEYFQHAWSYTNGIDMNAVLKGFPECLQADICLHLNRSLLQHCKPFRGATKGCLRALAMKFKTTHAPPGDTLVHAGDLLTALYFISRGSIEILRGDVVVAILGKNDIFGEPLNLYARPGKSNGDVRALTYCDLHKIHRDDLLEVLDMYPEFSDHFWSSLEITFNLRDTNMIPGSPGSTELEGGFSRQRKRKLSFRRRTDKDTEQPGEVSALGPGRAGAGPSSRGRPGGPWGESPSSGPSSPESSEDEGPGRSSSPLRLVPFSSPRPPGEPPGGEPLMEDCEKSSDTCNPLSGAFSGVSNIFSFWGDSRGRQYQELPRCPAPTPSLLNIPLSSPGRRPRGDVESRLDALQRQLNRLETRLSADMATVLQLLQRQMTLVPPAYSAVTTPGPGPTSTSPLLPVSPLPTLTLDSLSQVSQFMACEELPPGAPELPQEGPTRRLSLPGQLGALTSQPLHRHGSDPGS

In general, IC50 refers to the concentration that gives 50% inhibition. A low value points to greater potency in that assay. Molecule `C[N+](C)(CCCCCNS(=O)(=O)c1ccc(Cl)cc1)CCNC(=O)c1nc(Cl)c(N)nc1N` displayed a concentration for half-maximal inhibition (IC50) in data set [1] of 960 nM.
Molecule `C[N+](C)(CCNC(=O)c1nc(Cl)c(N)nc1N)CCNS(=O)(=O)c1ccc(Cl)cc1` registered a 50% inhibitory concentration (IC50) in data set [1] of 1120 nM.
`Cc1ccc(CCC(=O)NCCCC[N+](C)(C)CCNC(=O)c2nc(Cl)c(N)nc2N)cc1` gave a half-inhibitory concentration (IC50) in data set [1] of 590 nM.
In data set [1], `C[N+](C)(CCCCNC(=O)c1ccccc1)CCNC(=O)c1nc(Cl)c(N)nc1N` yielded a half-maximal inhibitory concentration (IC50) of 1230 nM. This IC50 lies about 2.1-fold higher than the previous one.
The molecule `COc1ccc(CCC[N+](C)(CCCc2ccc(OC)cc2)CCNC(=O)c2nc(Cl)c(N)nc2N)cc1.[Br-]` displayed an IC50 in [1] of 13 nM. Moreover, the solubility thermodynamic at 24 h in data set [2] amounted to 600 µg/mL; in data set [3], 500 µg/mL; in data set [4], 900 µg/mL; in [5], 1000 µg/mL. Moreover, the Ratio IC50 in the data set filed under Homo sapiens turned out to be 100.
In turn, `CNCCNC(=O)c1nc(Cl)c(N)nc1N` gave a half-inhibitory concentration (IC50) in data set [1] of 4570 nM.
The same measure, in the same setting: in the case of `CN(C)CCN(C)C(=O)c1nc(Cl)c(N)nc1N` it was above 30000 nM.
In data set [1], `Cc1ccc(C(=O)NCCCC[N+](C)(C)CCNC(=O)c2nc(Cl)c(N)nc2N)cc1` had a 50% inhibitory concentration (IC50) of 880 nM.
On to `C[N+](C)(CCCNC(=O)c1ccc(Cl)cc1)CCNC(=O)c1nc(Cl)c(N)nc1N`, for which the half-maximal inhibitory concentration (IC50) in data set [1] is 740 nM. The IC50 values of the last two molecules are within 1.5-fold of each other.
For the molecule `C[N+](C)(CCCCCNC(=O)c1ccc(Cl)cc1)CCNC(=O)c1nc(Cl)c(N)nc1N`, the concentration for half-maximal inhibition (IC50) in [1] was determined as 750 nM.
As a reminder, the ED50 is the dose at which the effect has come halfway, by size or by number of responders. `COc1ccc(CCC[N+](C)(C)CCNC(=O)c2nc(Cl)c(N)nc2N)cc1.[Br-]`: the results for the IC50 in data set [1] and in data set [6] were 270 nM and 180 nM, respectively. The solubility thermodynamic at 24 h in data set [2] came out at 4800 µg/mL; in data set [3] it was 4900 µg/mL; in data set [4] it was 5000 µg/mL; in data set [5], 4700 µg/mL. In the data set with Cavia porcellus, this molecule displayed an ED50 of 0.044 mg/kg. Besides, in data set [7], the Papp A→B came out at 0.93 ×10⁻⁶ cm/s. In addition, in [8], the Papp B→A was 1.67 ×10⁻⁶ cm/s.
With `C[N+](C)(CCCNS(=O)(=O)c1ccc(Cl)cc1)CCNC(=O)c1nc(Cl)c(N)nc1N`, 290 nM corresponded to half-maximal inhibition in [1] (IC50).
The same measure, in the same setting: with `NCCNC(=O)c1nc(Cl)c(N)nc1N` the figure was 3970 nM; with `CN(C)CCNC(=O)c1nc(Cl)c(N)nc1N`, 4780 nM.
Molecule `Cc1ccc(CC(=O)NCCCC[N+](C)(C)CCNC(=O)c2nc(Cl)c(N)nc2N)cc1` gave a half-inhibitory concentration (IC50) in [1] of 750 nM. Compared with the last molecule, the IC50 is about 6.4-fold lower.
The same measure, in the same setting: in the case of `C[N+](C)(CCCCNC(=O)c1ccc(Cl)cc1)CCNC(=O)c1nc(Cl)c(N)nc1N` it was 510 nM.
In general, inhibition refers to the change of the read-out against control, counted positive when it falls. A high value points to a strong effect. Take `CN(C)CCCCNC(=O)c1nc(Cl)c(N)nc1N`: the inhibition in the data set on HBE is below 60%.
Take `C[N+](C)(CCCCNC(=O)Cc1ccc(Cl)cc1)CCNC(=O)c1nc(Cl)c(N)nc1N`: in data set [1], 720 nM corresponded to half-maximal inhibition (IC50).
With `N=C(N)NC(=O)c1nc(Cl)c(N)nc1N` [AMILORIDE], the IC50 is 220 nM in data set [1] and 540 nM in data set [6]. In addition, it took a dose of 0.016 mg/kg to reach the 50% effect level in the data set on Cavia porcellus (ED50).
Molecule `C[N+](C)(CCCCNC(=O)CCc1ccc(OCc2ccccc2)cc1)CCNC(=O)c1nc(Cl)c(N)nc1N` yielded an IC50 in [1] of 80 nM.
Still for that read-out and setting: in the case of `C[N+](C)(CCCCNC(=O)CCc1ccc(Cl)cc1)CCNC(=O)c1nc(Cl)c(N)nc1N` it was 160 nM; in that of `COc1ccc(CCC[N+](CCCc2ccc(OC)cc2)(CCCc2ccc(OC)cc2)CCNC(=O)c2nc(Cl)c(N)nc2N)cc1`, 37 nM.
`C[N+](C)(C)CCNC(=O)c1nc(Cl)c(N)nc1N` returned a half-inhibitory concentration (IC50) in [1] of 5810 nM. This IC50 is about 160-fold higher than that of the molecule before.
The same measure, in the same setting: with `C[N+](C)(CCCCNC(=O)CCc1ccccc1)CCNC(=O)c1nc(Cl)c(N)nc1N` the figure was 910 nM.
As to `C[N+](C)(CCCCNS(=O)(=O)c1ccc(Cl)cc1)CCNC(=O)c1nc(Cl)c(N)nc1N`, the IC50 in [1] amounted to 250 nM.
Still for that read-out and setting: in the case of `N/C(=N\C(=O)c1nc(Cl)c(N)nc1N)NCc1ccccc1` [BENZAMIL] it was 20 nM; in that of `C[N+](C)(CCNC(=O)c1ccc(Cl)cc1)CCNC(=O)c1nc(Cl)c(N)nc1N`, 1660 nM; in that of `C[N+](C)(CCCCNC(=O)Cc1ccccc1)CCNC(=O)c1nc(Cl)c(N)nc1N`, 950 nM.
With `CN(C)CCCNC(=O)c1nc(Cl)c(N)nc1N`, in data set [1], the IC50 came to 17400 nM. Compared with the last molecule, the IC50 is about 18-fold higher.
In the case of `C[N+](C)(CCCCNC(=O)Cc1ccc(OCc2ccccc2)cc1)CCNC(=O)c1nc(Cl)c(N)nc1N.[Br-]`, the IC50 in [1] was found to be 60 nM; in [9], 330 nM; in data set [10], 10800 nM. The Papp A→B in data set [7] came to 3.33 ×10⁻⁶ cm/s. Further, in data set [8], the Papp B→A turned out to be 2.55 ×10⁻⁶ cm/s.

For the origin of these results see ChEMBL document CHEMBL1944512, “Discovery of a novel chemotype of potent human ENaC blockers using a bioisostere approach. Part 1: quaternary amines” (Bioorg Med Chem Lett, 2012).
